Source: PubChem
Many of the other results were omitted from the sample, so hits are more common in it than they were.
INS-1E rescue: preserves ATP levels in cytokine-treated INS-1E cells. INS-1E cytokine-induced death, ATP luminescence, 48 h; normalised: neutral wells 0, positive control 100. protection from cytokine-induced ATP loss, % at 10 µM. hit rate 0.1% among 20,000. AID 488910;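 active = mean replicate protection from cytokine-induced ATP loss at least 50% and at least 75% of replicates each reaching 50%; inconclusive = meets only one of the two criteria, mean or replicate share; inactive = fails both the mean and replicate share criteria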
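Assay system: INS-1E rat insulinoma cells. Amount: 8000 cells per well. Medium: phenol-red-free RPMI with 5% fetal bovine serum. Reagent: IL-1β, TNF-α and IFN-γ cytokine mix. Doses: one compound concentration, pin transfer. Schedule: 48 h co-treatment, 10 min post-lysis read. Detection: CellTiter-Glo luminescence measuring cellular ATP.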
YB-1 expr inh: YB-1 expression inhibition. U2OS, qRT-PCR YB-1 vs CDIP delta delta Cp, 16 h; stronger effect = higher value; zero = DMSO, each unit about twofold. delta delta Cp (YB-1 minus CDIP) (test concentration not listed). hit rate 0.37% among 30,000. AID 434959;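 active = delta delta Cp rounded down to an integer at or above 3, about 3 SD of DMSO wells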;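 also: higher means less YB-1 transcript or more CDIP transcript relative to DMSO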
T cruzi intra: inhibitors of intracellular Trypanosoma cruzi. intracellular Trypanosoma cruzi in host cells, plate reader. activity score (inhibition), % at 5.01 µM. hit rate 4.9% among 22,000. AID 651903; in the data active = activity score above about 55%; inconclusive = no clear call, values can overlap the other calls;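 also: parasites and compound incubated about four days before reading; 0% = median of neutral control wells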
* hit, by the source's call; ? = inconclusive; / = not tested or not shown.

SMILES | INS-1E rescue | YB-1 expr inh | T cruzi intra
C[C@@H]1CN([C@H](C)CO)C(=O)Cc2cc(NC(=O)Nc3ccc(F)cc3)ccc2O[C@H]1CN(C)Cc1ccc(Cl)c(Cl)c1 | -51 | -0.05 | 62*
COc1ccc(S(=O)(=O)N(C)C[C@@H]2Oc3c(NS(=O)(=O)c4cn(C)cn4)cccc3C(=O)N([C@@H](C)CO)C[C@H]2C)cc1 | 5 | -0.051 | -15
C[C@H](CO)N1C[C@H](C)[C@H](CN(C)Cc2ccc(Cl)c(Cl)c2)Oc2c(NC(=O)Nc3ccccc3)cccc2C1=O | -46 | 0.98 | 16
C[C@@H]1CN([C@H](C)CO)C(=O)Cc2cc(NS(=O)(=O)c3ccc(Cl)cc3)ccc2O[C@@H]1CN(C)Cc1ccc(-c2ccccc2)cc1 | -42 | -0.3 | 67*
Cc1ccc(S(=O)(=O)Nc2ccc3c(c2)CC(=O)N([C@@H](C)CO)C[C@H](C)[C@H](CN(C)S(=O)(=O)c2cccs2)O3)cc1 | 12 | -0.6 | 3
Cc1ccc(S(=O)(=O)N(C)C[C@@H]2Oc3ccc(NC(=O)Nc4c(C)noc4C)cc3CC(=O)N([C@H](C)CO)C[C@H]2C)cc1 | 6 | -0.13 | -12
COc1ccc(S(=O)(=O)Nc2ccc3c(c2)C(=O)N([C@H](C)CO)C[C@H](C)[C@H](CN(C)Cc2ccc(C(F)(F)F)cc2)OCCCC[C@@H](C)O3)cc1 | 1 | 0.018 | 65*
C[C@H]1CN([C@@H](C)CO)C(=O)Cc2cc(NS(C)(=O)=O)ccc2O[C@H]1CN(C)Cc1ccc(Cl)c(Cl)c1 | 4 | 0.28 | 4
N#CCCN(CC1CCCO1)C(=S)Nc1ccc(F)cc1 (stereo not given) | / | -0.0049 | /
C[C@@H]1CN([C@@H](C)CO)C(=O)c2cccc(N(C)C)c2O[C@H]1CN(C)Cc1ccc2c(c1)OCO2 | -2 | 0.41 | 54
C[C@@H]1CN([C@H](C)CO)C(=O)Cc2cc(NC(=O)Nc3ccc(F)cc3)ccc2O[C@@H]1CN(C)Cc1ccc(-c2ccccc2)cc1 | -29 | -0.4 | 61*
Cc1noc(C)c1S(=O)(=O)N(C)C[C@H]1Oc2ccc(NS(=O)(=O)c3cn(C)cn3)cc2C(=O)N([C@H](C)CO)C[C@H]1C | 1 | -0.34 | -31
C[C@H]1CN([C@@H](C)CO)C(=O)Cc2cc(NC(=O)Nc3ccccc3)ccc2O[C@@H]1CN(C)Cc1ccc(Oc2ccccc2)cc1 | -26 | 0.017 | 49
C[C@@H]1CN([C@H](C)CO)C(=O)c2cccc(NC(=O)Nc3cccc4ccccc34)c2O[C@@H]1CN(C)Cc1ccc(C(=O)O)cc1 | 8 | -0.38 | 2
COc1ccc(S(=O)(=O)Nc2ccc3c(c2)CC(=O)N([C@H](C)CO)C[C@H](C)[C@H](CN(C)S(=O)(=O)c2ccc(C)cc2)O3)cc1 | -2 | 0.2 | 21
Cc1ccc(S(=O)(=O)N(C)C[C@@H]2Oc3ccc(NC(=O)Cc4ccccc4)cc3C(=O)N([C@H](C)CO)C[C@H]2C)cc1 | -6 | -0.072 | -1
CC(C)NC(=O)Nc1ccc2c(c1)C(=O)N([C@@H](C)CO)C[C@@H](C)[C@H](CN(C)C(=O)Nc1ccc(C(F)(F)F)cc1)O2 | 7 | 0.42 | -12
C[C@@H]1CN([C@H](C)CO)C(=O)Cc2cc(N(C)C)ccc2O[C@H]1CN(C)Cc1ccc(Oc2ccccc2)cc1 | -27 | 0.25 | 57*
C[C@@H]1CN([C@@H](C)CO)C(=O)c2cc(NC(=O)CCN3CCOCC3)ccc2O[C@@H]1CN(C)Cc1ccncc1 | / | 0.32 | -10
C[C@@H]1CN([C@@H](C)CO)C(=O)c2cc(NS(=O)(=O)c3ccc(Cl)cc3)ccc2O[C@@H]1CN(C)Cc1ccc(C(F)(F)F)cc1 | -31 | 0.18 | 84*
C[C@@H]1CN([C@H](C)CO)C(=O)c2cccc(NC(=O)C3CCOCC3)c2O[C@@H]1CN(C)C(=O)Nc1ccc(F)cc1 | 2 | 0.26 | -19
C[C@@H]1CCCCO[C@H](CN(C)C(=O)CCCN(C)C)[C@@H](C)CN([C@H](C)CO)C(=O)c2cc(NS(=O)(=O)c3ccccc3)ccc2O1 | 0 | 4.9* | 0
CC(C)NC(=O)N(C)C[C@@H]1OCCCC[C@@H](C)Oc2ccc(NC(=O)CCCCCC(=O)Nc3ccccc3N)cc2C(=O)N([C@H](C)CO)C[C@@H]1C | -4 | -0.26 | -27
